According to ChEMBL document CHEMBL3612025, “Synthesis and biological evaluation of novel aromatic-heterocyclic biphenyls as potent anti-leukemia agents” (Eur J Med Chem, 2015):
pIC50: −log10 of the molar value.

Legend:
K562 [1] = assay: Antiproliferative activity against human K562 cells after 48 hrs by MTT assay; type: functional, cell-based; details: K562, 48 h
In short: (§1)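 Human CML K562 line grown in RPMI-1640 with 10% FBS, penicillin G and streptomycin (100 units/ml each) at 37°C, 5% CO2. 2000 cells/well were seeded and compounds were added at four concentrations 48 h later, in triplicate. After 48 h exposure, MTT (5 mg/ml) was added for 4 h. Formazan was dissolved in DMSO and read at 490 nm. IC50 is the mean of three experiments.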

Bcr/Abl fusion protein = Bcr/Abl fusion protein (Homo sapiens, UniProt P00519); assay: Inhibition of Bcr-Abl (unknown origin) after 60 mins by luminescent kinase assay; type: protein assay
K562 [2] = assay: Antiproliferative activity against imatinib-resistant human K562 cells after 48 hrs by MTT assay; type: functional, cell-based; details: K562, 48 h; in short: as §1

Bcr/Abl fusion protein, sequence (P00519 whole entry, the tested form may be a part): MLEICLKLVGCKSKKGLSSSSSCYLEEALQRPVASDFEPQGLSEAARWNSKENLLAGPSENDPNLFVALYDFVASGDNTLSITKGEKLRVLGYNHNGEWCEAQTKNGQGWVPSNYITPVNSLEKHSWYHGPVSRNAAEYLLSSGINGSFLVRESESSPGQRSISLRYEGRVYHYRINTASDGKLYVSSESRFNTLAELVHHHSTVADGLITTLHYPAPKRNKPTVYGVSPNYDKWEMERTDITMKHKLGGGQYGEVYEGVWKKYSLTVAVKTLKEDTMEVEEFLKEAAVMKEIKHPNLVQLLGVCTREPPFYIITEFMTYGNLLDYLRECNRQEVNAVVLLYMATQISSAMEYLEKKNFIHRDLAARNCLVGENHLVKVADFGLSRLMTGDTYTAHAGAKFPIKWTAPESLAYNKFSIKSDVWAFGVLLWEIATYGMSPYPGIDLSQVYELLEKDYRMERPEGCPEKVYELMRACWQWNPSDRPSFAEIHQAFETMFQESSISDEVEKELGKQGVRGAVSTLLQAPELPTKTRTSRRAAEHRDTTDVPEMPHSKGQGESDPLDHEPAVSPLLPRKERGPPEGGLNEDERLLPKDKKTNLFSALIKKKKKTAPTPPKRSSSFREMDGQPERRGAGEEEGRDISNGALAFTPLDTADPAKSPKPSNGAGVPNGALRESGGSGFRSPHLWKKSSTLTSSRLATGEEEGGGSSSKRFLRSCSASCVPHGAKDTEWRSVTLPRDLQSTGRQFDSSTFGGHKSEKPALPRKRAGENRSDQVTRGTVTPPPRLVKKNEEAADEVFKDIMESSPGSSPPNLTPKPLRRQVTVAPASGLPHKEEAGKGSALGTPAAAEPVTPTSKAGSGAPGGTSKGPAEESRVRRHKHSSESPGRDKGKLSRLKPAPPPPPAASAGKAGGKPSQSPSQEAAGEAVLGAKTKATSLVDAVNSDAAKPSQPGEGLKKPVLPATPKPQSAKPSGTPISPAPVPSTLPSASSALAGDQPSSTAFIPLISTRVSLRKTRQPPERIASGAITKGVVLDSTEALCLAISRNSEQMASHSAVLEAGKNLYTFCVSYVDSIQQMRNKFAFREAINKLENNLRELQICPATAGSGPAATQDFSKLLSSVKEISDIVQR
Bcr/Abl fusion protein, sequence (P11274 whole entry, further chain, the tested form may be a part): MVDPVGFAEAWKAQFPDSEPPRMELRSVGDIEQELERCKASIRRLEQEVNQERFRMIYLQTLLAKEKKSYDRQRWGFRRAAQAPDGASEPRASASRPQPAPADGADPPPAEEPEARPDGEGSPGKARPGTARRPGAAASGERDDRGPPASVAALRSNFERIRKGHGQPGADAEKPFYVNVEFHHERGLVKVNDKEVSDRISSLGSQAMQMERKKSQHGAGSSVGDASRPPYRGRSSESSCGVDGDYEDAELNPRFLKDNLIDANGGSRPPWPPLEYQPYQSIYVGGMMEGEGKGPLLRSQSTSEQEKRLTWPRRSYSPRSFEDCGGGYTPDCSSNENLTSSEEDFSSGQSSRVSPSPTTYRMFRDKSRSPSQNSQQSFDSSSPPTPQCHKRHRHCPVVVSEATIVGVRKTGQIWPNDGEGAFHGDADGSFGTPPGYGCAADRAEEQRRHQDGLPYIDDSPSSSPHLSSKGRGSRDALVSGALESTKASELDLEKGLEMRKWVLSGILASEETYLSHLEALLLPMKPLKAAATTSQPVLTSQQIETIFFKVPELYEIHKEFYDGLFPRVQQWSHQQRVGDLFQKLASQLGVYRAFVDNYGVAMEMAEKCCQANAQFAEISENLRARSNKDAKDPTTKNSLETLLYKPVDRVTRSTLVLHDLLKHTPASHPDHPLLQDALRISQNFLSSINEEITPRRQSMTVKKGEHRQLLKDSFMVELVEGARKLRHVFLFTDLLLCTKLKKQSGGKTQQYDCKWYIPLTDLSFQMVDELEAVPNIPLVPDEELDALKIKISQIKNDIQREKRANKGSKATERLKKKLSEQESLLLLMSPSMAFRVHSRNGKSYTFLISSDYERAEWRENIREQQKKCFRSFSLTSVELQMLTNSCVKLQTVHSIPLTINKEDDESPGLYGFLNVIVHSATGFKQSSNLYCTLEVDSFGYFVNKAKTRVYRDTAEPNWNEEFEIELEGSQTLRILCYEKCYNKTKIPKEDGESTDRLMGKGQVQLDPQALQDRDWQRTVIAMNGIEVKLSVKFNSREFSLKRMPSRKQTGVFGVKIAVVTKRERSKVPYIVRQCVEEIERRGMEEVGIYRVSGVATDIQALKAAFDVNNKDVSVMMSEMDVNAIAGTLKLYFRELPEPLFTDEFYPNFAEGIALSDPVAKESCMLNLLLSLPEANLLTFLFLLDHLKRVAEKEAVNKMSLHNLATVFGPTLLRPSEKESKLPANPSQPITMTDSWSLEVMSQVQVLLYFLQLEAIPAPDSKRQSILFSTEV

pIC50 (K562 [1])	pIC50 (Bcr/Abl fusion protein)	pIC50 (K562 [2])	SMILES
< 3.30			O=C(c1ccc(-c2ccccn2)cc1)N1CCN(C(=O)c2cccc(F)c2)CC1
< 3.30	< 3.30		O=C(c1ccc(-c2ccccn2)cc1)N1CCN(C(=O)c2cccc(C(F)(F)F)c2)CC1
4.90	7.18	4.24	COc1cccc(C(=O)N2CCN(C(=O)c3ccc(-c4ccccn4)cc3)CC2)c1
3.75	5.94		CC(C)(C)c1ccc(C(=O)N2CCN(C(=O)c3ccc(-c4ccccn4)cc3)CC2)cc1
4.53	4.34		CN(C)c1cccc(C(=O)N2CCN(C(=O)c3ccc(-c4ccccn4)cc3)CC2)c1
4.13	4.20	< 3.00	Cc1ccnc(-c2ccc(C(=O)N3CCN(C(=O)c4cccc(F)c4)CC3)cc2)c1
4.23	< 3.30		Cc1ccnc(-c2ccc(C(=O)N3CCN(C(=O)c4ccc(C(C)(C)C)cc4)CC3)cc2)c1
4.50	4.72		Cc1ccnc(-c2ccc(C(=O)N3CCN(C(=O)c4cccc(N(C)C)c4)CC3)cc2)c1
4.52	7.14	4.06	O=C(c1ccc(Br)cc1)N1CCN(C(=O)c2ccc(-c3cccs3)cc2)CC1
< 3.30	6.38		O=C(c1ccc(Br)cc1)N1CCN(C(=O)c2ccc(-c3nccs3)cc2)CC1

The remaining lines, values behind:

SMILES	pIC50 (K562 [1])	pIC50 (Bcr/Abl fusion protein)	pIC50 (K562 [2])
O=C(c1ccc(-c2cccnc2)cc1)N1CCN(C(=O)c2cccc(C(F)(F)F)c2)CC1	3.46		
O=C(c1ccc(-c2cccnc2)cc1)N1CCN(C(=O)c2cccc(F)c2)CC1	4.20	6.56	4.09
COc1cccc(C(=O)N2CCN(C(=O)c3ccc(-c4cccnc4)cc3)CC2)c1	3.85	4.22	
CN(C)c1cccc(C(=O)N2CCN(C(=O)c3ccc(-c4cccnc4)cc3)CC2)c1	< 3.30		
Cc1ccnc(-c2ccc(C(=O)N3CCN(C(=O)c4cccc(C(F)(F)F)c4)CC3)cc2)c1	4.38	6.95	3.02
COc1cccc(C(=O)N2CCN(C(=O)c3ccc(-c4cc(C)ccn4)cc3)CC2)c1	4.12	6.03	3.31
Cc1ccc(-c2ccc(C(=O)N3CCN(C(=O)c4cccc(C(F)(F)F)c4)CC3)cc2)cn1	4.33		
Cc1ccc(-c2ccc(C(=O)N3CCN(C(=O)c4cccc(F)c4)CC3)cc2)cn1	4.19	< 3.30	
COc1cccc(C(=O)N2CCN(C(=O)c3ccc(-c4ccc(C)nc4)cc3)CC2)c1	3.58	6.84	3.52
Cc1ccc(-c2ccc(C(=O)N3CCN(C(=O)c4cccc(N(C)C)c4)CC3)cc2)cn1	3.96	< 3.30	
O=C(c1ccc(-c2cccs2)cc1)N1CCN(C(=O)c2cccc(F)c2)CC1	4.87	5.30	
COc1cccc(C(=O)N2CCN(C(=O)c3ccc(-c4cccs4)cc3)CC2)c1	3.82	4.05	
CN(C)c1cccc(C(=O)N2CCN(C(=O)c3ccc(-c4cccs4)cc3)CC2)c1	4.01	6.49	
O=C(c1ccc(-c2cccs2)cc1)N1CCN(C(=O)c2ccc(Cl)cc2Cl)CC1	4.52		
O=C(c1ccc(-c2nccs2)cc1)N1CCN(C(=O)c2cccc(F)c2)CC1	< 3.30	3.35	
COc1cccc(C(=O)N2CCN(C(=O)c3ccc(-c4nccs4)cc3)CC2)c1	3.57	7.80	3.31
CN(C)c1cccc(C(=O)N2CCN(C(=O)c3ccc(-c4nccs4)cc3)CC2)c1	3.93	5.74	
O=C(c1ccc(-c2nccs2)cc1)N1CCN(C(=O)c2ccc(Cl)cc2Cl)CC1	< 3.30	< 3.30	
Cc1ccc(NC(=O)c2ccc(CN3CCN(C)CC3)cc2)cc1Nc1nccc(-c2cccnc2)n1 [IMATINIB]	5.94		4.80
